Screens deposited in PubChem BioAssay by several laboratories.
Many of the other results were omitted from the sample, so hits are more common in it than they were.
CD11b adhes enh: increases human CD11b/CD18 adhesion to fibrinogen; K562 CD11b/CD18 adhesion to fibrinogen, ATPlite luminescence; activation, % at 10 µM; actives 0.07% (n = 93,000);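 active = 10 µM primary screen giving 50% or more activity, confirmed by 40% or more on retest at that dose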
Target sequence (P05107 whole entry, looked up, other chains not shown): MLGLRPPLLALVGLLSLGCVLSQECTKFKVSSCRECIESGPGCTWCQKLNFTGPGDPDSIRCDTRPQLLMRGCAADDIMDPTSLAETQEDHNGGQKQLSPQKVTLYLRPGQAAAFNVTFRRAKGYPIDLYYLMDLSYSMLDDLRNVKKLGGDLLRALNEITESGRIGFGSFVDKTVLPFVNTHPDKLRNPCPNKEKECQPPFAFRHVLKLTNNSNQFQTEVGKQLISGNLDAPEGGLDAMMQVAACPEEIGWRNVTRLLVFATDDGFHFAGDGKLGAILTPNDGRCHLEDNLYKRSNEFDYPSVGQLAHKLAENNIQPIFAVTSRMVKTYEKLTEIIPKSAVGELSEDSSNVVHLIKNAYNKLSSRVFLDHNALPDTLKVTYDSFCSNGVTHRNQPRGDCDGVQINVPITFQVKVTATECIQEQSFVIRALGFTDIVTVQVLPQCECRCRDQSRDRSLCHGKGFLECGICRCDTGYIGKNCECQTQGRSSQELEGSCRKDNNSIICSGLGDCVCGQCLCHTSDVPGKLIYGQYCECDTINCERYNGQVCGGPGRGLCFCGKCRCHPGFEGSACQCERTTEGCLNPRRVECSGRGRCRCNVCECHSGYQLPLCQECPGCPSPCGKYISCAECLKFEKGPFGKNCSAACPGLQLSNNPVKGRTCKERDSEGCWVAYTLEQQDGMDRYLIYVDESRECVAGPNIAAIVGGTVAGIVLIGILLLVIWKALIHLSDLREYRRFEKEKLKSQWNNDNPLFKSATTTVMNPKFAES
tolC growth inh: E. coli tolC mutant growth inhibition; E. coli BW25113 tolC mutant growth, OD615; AID 573; actives 2.2% (n = 65,000); growth inhibition, % at 10 µM (by protocol);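 active = growth inhibition at or above a cutoff equal to the mean over every tested compound plus 3 SD, cut at about 60% in these data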;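 note: growth measured after 20 h incubation at 37 °C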
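Test system: E. coli BW25113 ΔtolC::kan bacteria; incubation: 37 °C, 20 h exposure; medium: LB broth supplemented with 50 µg/mL kanamycin; read-out basis: percent growth inhibition; signal: A615 absorbance measurement; compound: 10 µM final, single dose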
Ecoli WT expand: growth inhibitors of E. coli BW25113 wild type; AID 710; OD600 absorbance; growth inhibition, % at 100 µM; actives 0.15% (n = 98,000);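 active = growth inhibition above about 50% at one test dose, limit read from the data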;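 note: growth measured after 20 h incubation at 37 °C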
CD11b adhes inh: blocks human CD11b/CD18 adhesion to fibrinogen. P05107+P11215. actives 0.54% (n = 93,000). inhibition, % at 10 µM. K562 CD11b/CD18 adhesion to fibrinogen, ATPlite luminescence; Mn2+ added to activate the integrin;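 active = primary inhibition of 50% or more at 10 µM, then 40% or more on retest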
Of the large screens only hits and unclear results are named; the others gave an inactive call.

CC(C)(C)n1nnnc1C(c1cccs1)N1CCCC2(CCCCC2)C1 (stereo unspecified)	none (no result: CD11b adhes enh, CD11b adhes inh)
O=C(Nc1ccc(N2CCN(C(=O)c3ccco3)CC2)c(Cl)c1)c1cccs1	tolC growth inh 71
c1csc(CCNc2ncnc3sc4c(c23)CCC4)c1	CD11b adhes inh 86
CCN(CC)S(=O)(=O)c1ccc2[nH]cc(C(=O)NCCN3CCCCCC3)c(=O)c2c1	none
Cc1sc2ncnc(NCC(C)(C)N3CCOCC3)c2c1C	CD11b adhes inh 68 (no result: tolC growth inh)
Cc1oc2c(CN3CCOCC3)c(O)ccc2c(=O)c1-c1ccc(Br)cc1	tolC growth inh 99 (no result: CD11b adhes enh, CD11b adhes inh)
Cc1ccc(NC(=O)c2c(O)c3ccccc3n(C)c2=O)nc1	none
CSc1ccc(S(=O)(=O)Nc2ccc(N3CCOCC3)c(Cl)c2)cc1	tolC growth inh 100
CC(C)C(C(=O)NCc1ccco1)N(C(=O)CNS(=O)(=O)c1ccc(Cl)cc1)C1CCCC1 (stereo unspecified)	tolC growth inh 73
CCc1cc(C(=O)O)c(NC(=O)C(c2ccccc2)c2ccccc2)s1	none (no result: tolC growth inh)
Cc1[nH]nc(-c2ccc(O)cc2O)c1-c1ccc(Cl)cc1	tolC growth inh 100 (no result: CD11b adhes enh, CD11b adhes inh)
c1ccc(Cn2nnnc2C(c2cccs2)N2CCCCCC2)cc1 (stereo unspecified)	tolC growth inh 77 (no result: CD11b adhes enh, CD11b adhes inh)
CCOc1cc(/C=N/O)cc(Br)c1OCc1ccc(Cl)cc1	none (no result: CD11b adhes enh, tolC growth inh, CD11b adhes inh)
COc1ccc(NS(=O)(=O)c2ccc3nc(COc4ccc(Cl)c(C)c4)[nH]c3c2)cc1	none (no result: tolC growth inh, Ecoli WT expand)
COc1ccccc1OCCC(=O)OCC(=O)NC(C)c1ccccc1 (stereo unspecified)	none (no result: tolC growth inh, Ecoli WT expand)
C=CCN(CC=C)S(=O)(=O)c1ccc2nc(NC(=O)C(C)C)sc2c1	tolC growth inh 100
CN(Cc1ccccc1)S(=O)(=O)c1ccc(C(=O)Nc2nnc(C3CC3)o2)cc1	tolC growth inh 100
COc1ccc(-c2[nH]ncc2Oc2ccccc2OC)c(O)c1	tolC growth inh 99
COc1cc(NS(=O)(=O)c2ccc(OC)c(C)c2C)c(OC)cc1Cl	tolC growth inh 65
Cn1c(CSc2nc3ccccc3s2)nc2ccccc21	tolC growth inh 72
CCN(CC)S(=O)(=O)c1ccc2[nH]cc(C(=O)NCCC3=CCCCC3)c(=O)c2c1	tolC growth inh 98
COc1ccccc1N(C)S(=O)(=O)c1ccc(C(=O)NC2=NCCS2)cc1	none (no result: CD11b adhes enh, CD11b adhes inh)
CC(=O)Nc1ccc(NS(=O)(=O)c2ccc3ccccc3c2)cc1	none (no result: tolC growth inh)
CN(C)c1ccc(-c2nn3c(-c4ccncc4)nnc3s2)cc1	tolC growth inh 84 (no result: CD11b adhes enh, Ecoli WT expand, CD11b adhes inh)
Cc1ccc(NC2SC(=O)N(CC(=O)O)C2=O)cc1 (stereo unspecified)	none (no result: tolC growth inh)
CCCc1ccc(Oc2cn[nH]c2-c2ccc(O)cc2O)cc1	tolC growth inh 100
Cc1ccccc1Nc1nnc(SCC(=O)NC2CCCc3ccccc32)s1 (stereo unspecified)	none (no result: tolC growth inh, Ecoli WT expand)
CCOC(=O)COc1c(Cl)cc(C2NC(=S)NC(c3ccccc3)=C2C(C)=O)cc1OCC (stereo unspecified)	none (no result: tolC growth inh, Ecoli WT expand)
Cc1ccc(N2C(=N)/C(=C3/Nc4ccccc4S3)C(c3ccccc3)C2=O)cc1 (stereo unspecified)	none (no result: tolC growth inh, Ecoli WT expand)
CCOc1cc(CNCCO)cc(Br)c1OCc1ccccc1Cl	CD11b adhes inh 74 (no result: tolC growth inh)
Cc1ccccc1CSc1nc2n(n1)C(c1cccs1)C1=C(CCCC1=O)N2 (stereo unspecified)	tolC growth inh 100
CC(=O)Nc1nnc(-c2ccc3c(c2)CCCC3)o1	none
O=S(=O)(NCCSc1ccc(Cl)cc1)c1ccc2c(c1)OCCO2	tolC growth inh 100
O=C(NNC(=S)NC(=O)c1cccnc1)c1ccc(Cl)cc1	Ecoli WT expand 74 (no result: CD11b adhes enh, tolC growth inh, CD11b adhes inh)
O=C(Nc1ccc(-n2nncc2-c2ccco2)cc1)c1cc2ccccc2oc1=O	CD11b adhes enh 168
N#Cc1c(NC(=O)c2ccc(Br)o2)n(-c2ccccc2)c2nc3ccccc3nc12	tolC growth inh 62 (no result: CD11b adhes enh, Ecoli WT expand, CD11b adhes inh)
COc1ccc(Oc2cn[nH]c2-c2ccc(O)cc2O)cc1	tolC growth inh 94
CC(C)c1noc2ncc(C(=O)c3cc(Cl)cc(Cl)c3O)cc12	CD11b adhes inh 95 (no result: tolC growth inh)
Cc1ccc(Cl)cc1N1CCN(C(=O)c2cn(C)c(=O)c3c2c2ccccc2n3C)CC1	none
Cc1ccc(OCc2nc(C#N)c(N3CCN(Cc4ccccc4)CC3)o2)cc1	tolC growth inh 64 (no result: CD11b adhes enh, CD11b adhes inh)
COc1ccc(-c2n[nH]c(C(F)(F)F)c2-c2cc3ccccc3o2)c(O)c1	tolC growth inh 100
COCC(C)n1c(-c2ccc3c(c2)NC(=O)CO3)csc1=Nc1ccc(OC(F)F)cc1 (stereo unspecified)	CD11b adhes inh 96 (no result: tolC growth inh)
COc1ccc(NC(=O)c2cc([N+](=O)[O-])nn2Cc2ccccc2)c(C)c1	none (no result: tolC growth inh)
CCN(CC)S(=O)(=O)c1ccc(Cl)c(C(=O)Nc2cc(C)nn2-c2ccccc2C(F)(F)F)c1	none (no result: tolC growth inh, Ecoli WT expand)
CCc1ccc(/C=C/C(=O)c2cc(Br)ccc(=O)c2O)cc1	CD11b adhes inh 74 (no result: tolC growth inh)
CO[C@@]1(NC(=O)Cc2cccs2)C(=O)N2C(C(=O)O)=C(COC(N)=O)CS[C@@H]21	tolC growth inh 100 (no result: CD11b adhes enh, Ecoli WT expand, CD11b adhes inh)
Cc1ccc2c(c1)c1ncnc(N3CCN(c4ccccc4)CC3)c1n2C	tolC growth inh 64
O=C(NNC(=S)Nc1cccc2ccccc12)c1cccc(Br)c1	CD11b adhes inh 89 (no result: tolC growth inh)
COc1ccc2nc(NC(=O)CSc3nc(C)cc(=O)[nH]3)sc2c1	none (no result: tolC growth inh)
O=C(COc1ccc(Cl)cc1)Nc1nnc(-c2ccc3c(c2)CCCC3)o1	tolC growth inh 100
Cc1ccc(NC(=O)CSC2=C(C#N)C(c3ccco3)C3=C(CC(C)(C)CC3=O)N2)cc1 (stereo unspecified)	tolC growth inh 69
COc1ccc2nc(SCC(=O)Nc3cc(C)on3)[nH]c2c1	none (no result: tolC growth inh)
Cc1cc(C)c(NC(=O)CN2CCN3CCCC3C2)c(C)c1 (stereo unspecified)	none
CCOC(=O)c1cnc(-n2nc(C)cc2C)nc1NCCc1ccccc1	tolC growth inh 100
Cc1ccc(/C=C/C(=O)Nc2nnc(SCc3ccc(C#N)cc3)s2)o1	none (no result: tolC growth inh, Ecoli WT expand)
Cn1nc(C(F)(F)F)c(C(=O)Nc2ccc(F)cc2F)c1Sc1ccc(Cl)cc1	none (no result: CD11b adhes enh, tolC growth inh, CD11b adhes inh)
CC1CCC(C(C)C)C(OC(=O)CSc2nnc(N)s2)C1 (stereo unspecified)	none (no result: CD11b adhes enh, tolC growth inh, CD11b adhes inh)
CCOc1ccc2nc(NC(=O)C(CC)Sc3nc(C)cc(=O)[nH]3)sc2c1 (stereo unspecified)	tolC growth inh 67
CCn1c(-c2ccc(N)cc2)nc2ccccc21	none
O=C(Nc1ccc2c(c1)OCO2)c1ccc(COc2ccc3c(c2)CCC3)o1	tolC growth inh 72 (no result: CD11b adhes enh, CD11b adhes inh)
CCOC(=O)c1ccc(N/C(=N\S(=O)(=O)c2ccc(F)cc2F)c2ccccc2)cc1	none (no result: tolC growth inh, Ecoli WT expand)
O=C(Nc1nccs1)c1cc2c(s1)CCCCC2	CD11b adhes inh 72 (no result: tolC growth inh)
N#Cc1nc(COc2ccccc2)oc1N1CCN(Cc2ccccc2)CC1	tolC growth inh 67 (no result: CD11b adhes enh, CD11b adhes inh)
O=C(Oc1c(Cl)cc(Cl)c2cccnc12)c1ccco1	Ecoli WT expand 100 (no result: tolC growth inh)
Cc1ccc(-c2cccc(NC(=O)C3C4C=CC(C4)C3C(=O)O)c2)o1 (stereo unspecified)	none (no result: tolC growth inh)
CCCOC(=O)c1ccc(Oc2c(-c3ccc(OC)cc3O)n[nH]c2C)cc1	none
COc1ccc(C2NC(=S)NC3=C2CCc2cc(OC)ccc23)cc1 (stereo unspecified)	none (no result: CD11b adhes enh, tolC growth inh, CD11b adhes inh)
CCc1nnc(N2CCN(c3ncnc4c3oc3ccccc34)CC2)s1	none
Cc1ccc(C)c(N2CCN(C(=O)CNS(=O)(=O)c3cccs3)CC2)c1	none (no result: tolC growth inh)
CN(c1ccccc1)S(=O)(=O)c1ccc(C(=O)Nc2nnc(-c3ccc(F)cc3)o2)cc1	tolC growth inh 100
O=[N+]([O-])c1ccc(Sc2nccn2Cc2ccccc2)c([N+](=O)[O-])c1	none (no result: tolC growth inh)
